Source: publication PMC4303873 (Scientific Reports, 2015)

How the values were obtained:
[1] = test system: Normal human epidermal melanocytes; assay: Melanin quantification assay in normal human melanocytes; format: cell-based; details: 50 μM, 72 hours
Procedure, shortened: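 Normal human epidermal melanocytes in Medium 254 with HMGS, trypsinized into M2 medium and seeded at 1 × 10^5 cells/well. After 24 h, treated for 72 h at 37°C. […] Cell pellets dissolved in 1N NaOH at 70°C for 1 h and spun at 10,000 × g for 10 min. Supernatant OD405 measured.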

zebrafish embryos = assay: Zebrafish in vivo assay; details: for decrease of pigmentation level of zebrafish: 50 μM, 9 to 57 hpf (48 h exposure)
Procedure, shortened: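 Synchronized zebrafish embryos, three per well in 200 μl embryo medium. Test compound solutions (in 1% DMSO), 10–50 μM, added from 9 to 57 hpf (48 h exposure). […] At 57 hpf, embryos anesthetized in tricaine, mounted in 1% methyl cellulose and photographed under a stereomicroscope. Body pigmentation scored by phenotype and by image pixel measurement.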

[2] = test system: Normal human epidermal melanocytes; assay: Cell viability; format: cell-based; details: concentration ranging from 0 to 50 μM
Procedure, shortened: (§1)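 Normal human epidermal melanocytes grown in Medium 254 with HMGS. Confluent cells trypsinized, resuspended in Melanocyte Growth Medium M2 and seeded at 2 × 10^4 cells/well. After 24 h, exposed to test compound at 5 or 50 μM at 37°C for 72 h. […] Viability read by MTT.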

Cell viability = format: cell-based, human; details: human, normal human epidermal melanocytes
Procedure, shortened: as §1

ICR male mice = assay: Acute oral toxicity study in mice; format: in vivo
Procedure, shortened: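 ICR male mice (Crl:CD1), 24 animals randomized into 4 groups of six. Single oral gavage at 1500, 3000 or 6000 mg/kg, or vehicle (4% Tween 80 in water for injection), at 20 ml/kg adjusted to pre-dose body weight. Mortality checked twice daily and clinical signs once daily, SD3–SD14. Body weight taken SD1, SD8 and SD15. Gross necropsy of thoracic and abdominal cavities on SD15.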

mushroom tyrosinase = assay: Mushroom tyrosinase inhibition assay and IC50 determination; format: biochemical

## OC[C@H]1O[C@H](Oc2ccc(O)cc2)[C@H](O)[C@@H](O)[C@@H]1O [α-arbutin]
[1]
  decrease of melanin content: very few or no melanin content decrease

## O=c1cc(CO)occ1O [kojic acid, reference compound]
Zebrafish embryos
  decrease of pigmentation level of zebrafish: 12.9%
[1]
  decrease of melanin content: very few or no melanin content decrease

## Oc1ccc(CSCc2ccc(O)cc2)cc1 [T1, bis(4-hydroxybenzyl)sulfide]
[2]
  cytotoxicity to normal human melanocyte cells: non-cytotoxic
Cell viability
  viability at 72 h, 5 µM: 99.2%
  viability at 72 h, 50 µM: 97.2%
ICR male mice; ICR mice, single oral dose
  dose with no adverse toxic effects: up to 6000 mg/kg
ICR male mice; single oral dose 1500, 3000, and 6000 mg/kg
  body weight and body gain versus control mice: no difference
ICR male mice; single oral dose 1500, 3000, and 6000 mg/kg, 14 days observation
  death and clinical symptoms: no death and abnormal clinical symptom
ICR male mice; single oral dose 1500, 3000, and 6000 mg/kg, SD15
  gross lesions at necropsy: no observable gross lesion
Zebrafish embryos
  decrease of pigmentation level of zebrafish: about 41.4%
Zebrafish embryos; both at 50 μM
  decrease of pigmentation relative to kojic acid: 3 fold
Zebrafish embryos; zebrafish, in vivo
  adverse side effects in zebrafish: without any adverse side effects
Mushroom tyrosinase; Dixon plot
  Ki: 58 ± 6 nM
  type of inhibition: strong competitive inhibitor
Mushroom tyrosinase; L-tyrosine substrate, dopachrome at 475 nm, triplicate
  IC50: 530 nM

## OC[C@H]1O[C@@H](Oc2ccc(O)cc2)[C@H](O)[C@@H](O)[C@@H]1O [β-arbutin]
[1]
  decrease of melanin content: very few or no melanin content decrease
